Measurements collected from several papers.
Compare with care: the assays were run in different laboratories.
Target: Focal adhesion kinase 1 (PTK2, Homo sapiens, UniProt Q05397)

With `CCS(=O)(=O)c1cc2cc(C[C@@](O)(CC(C)(C)c3ccc(F)cc3C(N)=O)C(F)(F)F)[nH]c2cn1` the remaining binding was 100% (cell-free assay, competition with immobilised ligand; 1 µM).
For `COc1ncc2cc3ccccc3nc2c1C#N`, the remaining binding was 100% (cell-free assay, competition with immobilised ligand; 5 µM).
For `C[C@@H]1CCN(c2nccc(-c3cnn4ncccc34)n2)C1`, the remaining binding was 100% (binding; 1 µM).
`O=C1CCc2cc(Nc3cc(OC4CCOCC4)c([N+](=O)[O-])cc3Cl)ccc2N1` gave a remaining binding of 100% (cell-free assay, competition with immobilised ligand; 1 µM).
With `O=C(c1ccc(Nc2ncc(Cl)c(-c3cc4ccccc4s3)n2)cc1)N1CCC(N2CCCC2)CC1` the remaining binding was 78% (binding, competition with immobilised ligand; 1 µM).
`CCOCCn1cc(C(=O)Nc2ccc(-n3nc(-c4cccnc4)cc3C(F)(F)F)cn2)ccc1=O` has a remaining binding of 100% (cell-free assay, competition with immobilised ligand; 1 µM).
With `COc1cnc(Nc2cccc(S(N)(=O)=O)c2)nc1N1CCN(c2ccccc2)C(=O)C1` the remaining binding was 99% (binding, competition with immobilised ligand; 1 µM).
`c1cncc(-c2cccc(Nc3nccc(NC4CCCCC4)n3)c2)c1` gave a remaining binding of 67% (binding, competition with immobilised ligand; 10 µM).
The remaining binding of `CC(=O)C1=C(C)N(c2cccc(C(F)(F)F)c2)C(=O)N[C@@H]1c1ccc(C#N)nc1` is reported as 100% (cell-free assay, competition with immobilised ligand; 1 µM).
For `O=C(NCC1CCOCC1)c1n[nH]cc1NC(=O)c1c(F)cccc1F`, the remaining binding was 100% (binding, competition with immobilised ligand; 1 µM).
For `O=C(NCCCN1CCOCC1)c1ccc(Nc2nccc(-c3cc4ccccc4s3)n2)cc1`, the remaining binding was 100% (binding, competition with immobilised ligand; 1 µM).
For `C[C@@H]1CN(c2ccc3ncc(-c4ccc5[nH]nc(C6CC6)c5c4)n3n2)C[C@H](C)O1`, the remaining binding was 100% (binding, competition with immobilised ligand; 0.5 µM).
For `COc1cnc(Nc2cccc(S(N)(=O)=O)c2)nc1N1CCN(c2ccccc2)CC1`, the remaining binding was 100% (binding, competition with immobilised ligand; 1 µM).
For `CN(C)c1nccc(-c2cnc3ncccn23)n1`, the remaining binding was 100% (binding; 1 µM).
`CC(C)(C)c1ccc(-c2nc(CBr)nn2-c2cccc(O)c2)cc1` has a remaining binding of 88% (cell-free assay, competition with immobilised ligand; 10 µM).
With `c1cnn2ncc(-c3ccnc(N4CCC45COC5)n3)c2c1` the remaining binding was 99% (binding; 1 µM).
`Cc1cnc(Nc2ccc(C(=O)N3CCC(N4CCCC4)CC3)cc2)nc1-c1cc2ccccc2s1` gave a remaining binding of 100% (binding, competition with immobilised ligand; 1 µM).
The remaining binding of `FC(F)(F)Oc1cccc(-c2cnc3ccc(-c4ccncc4)nn23)c1` is reported as 83% (cell-free assay, competition with immobilised ligand; 5 µM).
`O=C(NCc1ncc(C(F)(F)F)cc1Cl)c1ccc2c(c1)C1(CCS(=O)(=O)CC1)[C@@H](C1CC1)N2S(=O)(=O)c1ccc(F)cc1` gave a remaining binding of 95% (cell-free assay, competition with immobilised ligand; 1 µM).
`CC1CCCN1c1nccc(-c2cnn3ncccc23)n1` (stereo not shown) has a remaining binding of 100% (binding; 1 µM).
`CNC(=O)Nc1ccc2c(c1)[C@@]1(CC2)OC(=O)N(CC(=O)N(Cc2ccc(F)cc2)[C@@H](C)C(F)(F)F)C1=O` gave a remaining binding of 100% (cell-free assay, competition with immobilised ligand; 1 µM).
`C=CC(=O)N1CCC(C(=O)NCC(=O)N2CCN(c3nc(-c4cnc(N)nc4C(F)F)nc(N4CCOCC4)n3)CC2)CC1` gave a remaining binding of 100% (binding, competition with immobilised ligand; 1 µM).
